Assays:
[1] = target: T1, Progesterone receptor (Oryctolagus cuniculus) (UniProt P06186); assay: Relative binding to progesterone receptor compared to progesterone
T1 sequence (whole entry): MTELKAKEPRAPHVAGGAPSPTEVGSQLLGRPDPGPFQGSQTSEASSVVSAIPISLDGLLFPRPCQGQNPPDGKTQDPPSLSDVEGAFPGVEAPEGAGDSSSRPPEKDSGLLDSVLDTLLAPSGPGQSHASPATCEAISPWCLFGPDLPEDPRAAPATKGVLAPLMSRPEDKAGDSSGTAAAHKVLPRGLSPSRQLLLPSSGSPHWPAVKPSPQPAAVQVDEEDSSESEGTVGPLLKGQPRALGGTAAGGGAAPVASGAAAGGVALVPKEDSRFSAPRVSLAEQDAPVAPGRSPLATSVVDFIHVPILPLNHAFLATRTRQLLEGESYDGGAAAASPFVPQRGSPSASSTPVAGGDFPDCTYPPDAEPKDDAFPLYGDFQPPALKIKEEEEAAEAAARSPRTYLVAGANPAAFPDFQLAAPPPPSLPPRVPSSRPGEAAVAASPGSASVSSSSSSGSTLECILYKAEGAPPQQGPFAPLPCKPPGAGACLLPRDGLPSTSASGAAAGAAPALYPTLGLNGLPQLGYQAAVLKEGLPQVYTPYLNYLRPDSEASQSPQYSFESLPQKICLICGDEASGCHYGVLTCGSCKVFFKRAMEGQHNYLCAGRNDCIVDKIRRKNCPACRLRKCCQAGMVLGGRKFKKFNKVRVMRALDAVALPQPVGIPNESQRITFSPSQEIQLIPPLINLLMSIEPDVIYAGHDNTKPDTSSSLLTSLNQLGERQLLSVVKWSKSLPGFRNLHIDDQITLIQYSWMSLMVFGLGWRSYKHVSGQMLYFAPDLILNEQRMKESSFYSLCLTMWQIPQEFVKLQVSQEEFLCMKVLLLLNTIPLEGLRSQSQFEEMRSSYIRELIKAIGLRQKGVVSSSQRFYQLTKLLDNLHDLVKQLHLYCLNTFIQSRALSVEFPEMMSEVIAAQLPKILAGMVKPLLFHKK
Method in brief: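 Competitive binding to progesterone receptor from rabbit uterus using tritiated progesterone as ligand. Competition factor is the multiple of the concentration needed to give displacement equivalent to the standard; a high factor means weak binding.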

[2] = target: T2, Mineralocorticoid receptor (Rattus norvegicus) (UniProt P22199); assay: Antialdosterone activity in rats administered orally compared to Spironolactone(100)
T2 sequence (whole entry): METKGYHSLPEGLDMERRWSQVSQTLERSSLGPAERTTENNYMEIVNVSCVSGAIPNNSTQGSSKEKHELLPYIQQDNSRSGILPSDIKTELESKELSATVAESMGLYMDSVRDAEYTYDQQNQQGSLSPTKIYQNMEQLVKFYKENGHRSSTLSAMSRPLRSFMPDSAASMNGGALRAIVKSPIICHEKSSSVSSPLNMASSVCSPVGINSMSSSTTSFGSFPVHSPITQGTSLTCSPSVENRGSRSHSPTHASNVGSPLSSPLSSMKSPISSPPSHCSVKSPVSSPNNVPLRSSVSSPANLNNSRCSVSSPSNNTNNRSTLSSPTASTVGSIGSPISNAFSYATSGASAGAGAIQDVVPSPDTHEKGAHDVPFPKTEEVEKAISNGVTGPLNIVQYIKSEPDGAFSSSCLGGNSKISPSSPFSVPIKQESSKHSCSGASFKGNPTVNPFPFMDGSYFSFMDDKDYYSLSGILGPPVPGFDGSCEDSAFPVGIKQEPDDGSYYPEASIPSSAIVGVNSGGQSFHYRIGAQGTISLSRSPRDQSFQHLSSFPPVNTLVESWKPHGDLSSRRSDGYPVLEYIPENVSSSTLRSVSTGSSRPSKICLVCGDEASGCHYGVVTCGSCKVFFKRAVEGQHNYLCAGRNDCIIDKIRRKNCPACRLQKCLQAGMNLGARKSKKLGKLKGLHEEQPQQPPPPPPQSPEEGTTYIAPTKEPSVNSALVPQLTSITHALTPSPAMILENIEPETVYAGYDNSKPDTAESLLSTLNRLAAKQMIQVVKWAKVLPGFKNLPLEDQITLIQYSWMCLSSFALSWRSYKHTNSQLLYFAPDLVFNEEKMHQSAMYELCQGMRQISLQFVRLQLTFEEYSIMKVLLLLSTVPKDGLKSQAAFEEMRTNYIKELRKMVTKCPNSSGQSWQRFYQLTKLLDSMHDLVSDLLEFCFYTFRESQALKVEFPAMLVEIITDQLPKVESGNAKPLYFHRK

[3] = target: T1, Progesterone receptor (Oryctolagus cuniculus); assay: Progestational activity by Clauberg test in rabbits as McPhail index after 3 mg subcutaneous dose; type: functional
Method in brief: (§1)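 Castrated infantile female New Zealand rabbits (800–1000 g) were primed with estradiol 0.5 μg sc daily for 6 days. They then received compound over 5 days (total 3–100 mg sc or 30–300 mg po).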

[4] = target: T1, Progesterone receptor (Oryctolagus cuniculus); assay: Progestational activity by Clauberg test in rabbits as McPhail index after 100 mg subcutaneous dose; type: functional; method in brief: as §1
[5] = target: T1, Progesterone receptor (Oryctolagus cuniculus); assay: Progestational activity by Clauberg test in rabbits as McPhail index after 10 mg subcutaneous dose; type: functional; method in brief: as §1
[6] = target: T1, Progesterone receptor (Oryctolagus cuniculus); assay: Progestational activity by Clauberg test in rabbits as McPhail index after 30 mg subcutaneous dose; type: functional; method in brief: as §1
Rattus norvegicus [7] = species on record: Rattus norvegicus; assay: Ovulation inhibitory activity in rats after 30 mg peroral dose
Rattus norvegicus [8] = species on record: Rattus norvegicus; assay: Ovulation inhibitory activity in rats after 100 mg peroral dose
[9] = target: T3, Androgen receptor (Rattus norvegicus) (UniProt P15207); assay: Antiandrogenic activity as prostate weight after subcutaneous administration compared to Spironolactone; type: functional, organism-based; settings: Prostate gland
T3 sequence (whole entry): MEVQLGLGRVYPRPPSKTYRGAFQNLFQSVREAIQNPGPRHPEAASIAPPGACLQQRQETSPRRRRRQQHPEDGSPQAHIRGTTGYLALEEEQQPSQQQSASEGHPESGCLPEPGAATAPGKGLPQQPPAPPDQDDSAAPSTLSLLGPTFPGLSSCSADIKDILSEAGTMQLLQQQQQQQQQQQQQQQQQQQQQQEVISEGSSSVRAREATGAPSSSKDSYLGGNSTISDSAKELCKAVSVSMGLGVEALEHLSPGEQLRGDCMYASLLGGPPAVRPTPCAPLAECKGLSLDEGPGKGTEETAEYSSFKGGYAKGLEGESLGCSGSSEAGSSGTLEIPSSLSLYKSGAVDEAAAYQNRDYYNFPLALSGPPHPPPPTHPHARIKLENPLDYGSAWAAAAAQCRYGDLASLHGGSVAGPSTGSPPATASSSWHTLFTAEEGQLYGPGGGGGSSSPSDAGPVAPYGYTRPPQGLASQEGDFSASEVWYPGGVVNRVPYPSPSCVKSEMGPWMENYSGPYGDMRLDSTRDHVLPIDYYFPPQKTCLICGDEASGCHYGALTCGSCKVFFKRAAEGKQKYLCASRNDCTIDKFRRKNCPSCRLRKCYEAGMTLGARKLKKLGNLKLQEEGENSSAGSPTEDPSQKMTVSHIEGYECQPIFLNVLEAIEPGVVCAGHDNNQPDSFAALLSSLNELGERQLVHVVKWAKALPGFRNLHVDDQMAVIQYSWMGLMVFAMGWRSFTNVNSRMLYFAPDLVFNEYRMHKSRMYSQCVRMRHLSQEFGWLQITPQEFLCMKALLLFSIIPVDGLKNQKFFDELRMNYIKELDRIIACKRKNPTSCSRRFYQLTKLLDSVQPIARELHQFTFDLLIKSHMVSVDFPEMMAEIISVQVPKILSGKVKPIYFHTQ
Method in brief: (§2)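 Castrated male Wistar SPF rats (~100 g) were dosed once daily for 12 days, sc at 1–16 mg/rat or po at 1–100 mg/rat, each with testosterone propionate 0.1 mg/rat sc; controls got Tp alone. On day 13, fresh seminal vesicle and ventral prostate weights were taken as % of Tp control. Relative potency came from regression/covariance analysis.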

[10] = target: T3, Androgen receptor (Rattus norvegicus); assay: Antiandrogenic activity as seminal vesicle weight after subcutaneous administration compared to Spironolactone; type: functional, organism-based; method in brief: as §2
Rattus norvegicus [11] = species on record: Rattus norvegicus; assay: Ovulation inhibitory activity in rats after 40 mg peroral dose
[12] = target: T1, Progesterone receptor (Oryctolagus cuniculus); assay: Progestational activity by Clauberg test in rabbits as McPhail index after 100 mg peroral dose; type: functional; method in brief: as §1
[13] = target: T1, Progesterone receptor (Oryctolagus cuniculus); assay: Progestational activity by Clauberg test in rabbits as McPhail index after 300 mg peroral dose; type: functional; method in brief: as §1
[14] = target: T1, Progesterone receptor (Oryctolagus cuniculus); assay: Progestational activity by Clauberg test in rabbits as McPhail index after 30 mg peroral dose; type: functional; method in brief: as §1
[15] = target: T3, Androgen receptor (Rattus norvegicus); assay: Antiandrogenic activity after peroral administration as relative potency compared to Spironolactone; type: functional, organism-based; method in brief: as §2

SMILES | Ratio [1] | Relative potency [2] | McPhail index [4] | McPhail index [5] | McPhail index [6] | further results
CC(=O)S[C@@H]1CC2=CC(=O)CCC2(C)C2CCC3(C)C(C21)[C@@H]1C[C@@H]1[C@@]31CCC(=O)O1 (stereo partly drawn) | 14 | 186 | – | – | – | McPhail index [3]: 1.6
CC(=O)S[C@@H]1CC2=CC(=O)C=C[C@]2(C)[C@H]2CC[C@@]3(C)[C@@H]([C@@H]4C[C@@H]4[C@@]34CCC(=O)O4)[C@H]12 (stereo in doubt) [MESPIRENONE] | – | – | – | – | – | Inhibition (Rattus norvegicus [7]): 0%; Inhibition (Rattus norvegicus [8]): 20%
CC(=O)S[C@@H]1CC2=CC(=O)[C@@H]3C[C@@H]3C2(C)C2CCC3(C)C(C21)[C@@H]1C[C@@H]1[C@@]31CCC(=O)O1 (stereo partly drawn) | 7.8 | 228 | 3.4 | 1 | 1.6 | Inhibition (Rattus norvegicus [11]): 100%
CC(=O)S[C@@H]1CC2=CC(=O)CC[C@]2(C)[C@H]2CC[C@@]3(C)[C@@H](CC[C@@]34CCC(=O)O4)[C@H]12 [SPIRONOLACTONE] | – | – | – | – | – | Inhibition (Rattus norvegicus [11]): 16%; Inhibition (Rattus norvegicus [8]): 20%
CC(=O)S[C@@H]1CC2=CC(=O)C=C[C@]2(C)[C@H]2CC[C@@]3(C)[C@@H]([C@@H]4C[C@@H]4[C@@]34CCC(=O)O4)[C@H]12 (stereo in doubt) | 33 | 333 | 2.6 | 1.2 | 1.7 | McPhail index [12]: 1.6; McPhail index [13]: 2.8; McPhail index [14]: 1; Relative potency [9]: 0.4; Relative potency [10]: 0.2; Relative potency [15]: < 0.1

Now from value to molecule, other results behind:

Ratio [1] | Relative potency [2] | McPhail index [4] | McPhail index [5] | McPhail index [6] | SMILES | further results
76 | 115 | – | – | – | CC(=O)S[C@@H]1CC2=CC(=O)C=C[C@]2(C)[C@H]2CC[C@@]3(C)[C@@H]([C@@H]4C[C@@H]4[C@@]34CCC(=O)O4)[C@H]12 (stereo in doubt; 14) | –
18 | 282 | 3.1 | 2.6 | 3.1 | CC(=O)S[C@@H]1CC2=CC(=O)CCC2(C)C2CCC3(C)C(C21)[C@H]1C[C@H]1[C@@]31CCC(=O)O1 (stereo partly drawn) | –
19 | 281 | 3.1 | 2.4 | 3 | CC(=O)S[C@@H]1CC2=CC(=O)[C@@H]3C[C@@H]3C2(C)C2CCC3(C)C(C21)[C@H]1C[C@H]1[C@@]31CCC(=O)O1 (stereo partly drawn) | Relative potency [9]: 2.4; Relative potency [10]: 1
